Series [1] has as its system Rattus norvegicus. Nature of the series: Antiinflammatory activity in albino rat assessed as inhibition of carrageenan-induced paw edema at 100 mg/kg, po administered 1 hr prior to carrageenan-challenge measured after 3 hrs. The format is functional. The method, boiled down:
(§1)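 Adult albino rats of both sexes (120–150 g), pre-hydrated with 3 ml water by gavage, five per group. Test agents suspended in distilled water with a few drops of Tween 80, given orally 1 h before sub-plantar injection of 50 µl 1% carrageenan into the right hind paw. Dial-gauge paw thickness taken at 0.5, 1, 2 and 3 h, with the left paw as reference. % inhibition = (Wc−Wt)/Wc × 100 against saline/Tween 80 controls.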
For orientation: Carrageenan injected into the paw causes an acute inflammation.

In series [2] the test system is Rattus norvegicus. The series is described as follows: Antiinflammatory activity in albino rat assessed as inhibition of carrageenan-induced paw edema at 50 mg/kg, po administered 1 hr prior to carrageenan-challenge measured after 0.5 hrs. Type of series: functional. An outline of the steps: as §1
The test system of series [3] is Rattus norvegicus. The series is described as follows: Antiinflammatory activity in albino rat assessed as inhibition of carrageenan-induced paw edema at 50 mg/kg, po administered 1 hr prior to carrageenan-challenge measured after 1 hr. The format is functional. An outline of the steps: as §1
Series [4] deals with Rattus norvegicus. Nature of the series: Antiinflammatory activity in albino rat assessed as inhibition of carrageenan-induced paw edema at 50 mg/kg, po administered 1 hr prior to carrageenan-challenge measured after 2 hrs. Type of series: functional. An outline of the steps:
as §1

The test system of series [5] is Rattus norvegicus. Nature of the series: Antiinflammatory activity in albino rat assessed as inhibition of carrageenan-induced paw edema at 50 mg/kg, po administered 1 hr prior to carrageenan-challenge measured after 3 hrs. Type of series: functional. The method, boiled down:
as §1

Series [6] relates to Rattus norvegicus. The series is described as follows: Antiinflammatory activity in albino rat assessed as inhibition of carrageenan-induced paw edema at 20 mg/kg, po administered 1 hr prior to carrageenan-challenge measured after 3 hrs. The format is functional. An outline of the steps:
(§2)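 Carrageenan rat paw oedema (albino rats of both sexes, 120–150 g), oral dosing in Tween 80 suspension 1 h before 50 µl 1% carrageenan sub-plantar injection. Inhibition read at 3 h over a three-dose series (50, 100, 200 mg/kg for test agents; 20, 50, 100 mg/kg for diclofenac sodium). IC50 given in mg/kg and µmol/kg.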

The test system of series [7] is Rattus norvegicus. Nature of the series: Antiinflammatory activity in po dosed albino rat assessed as inhibition of carrageenan-induced paw edema administered 1 hr prior to carrageenan-challenge measured after 3 hrs. The format is functional, organism-based. An outline of the steps:
as §2

For series [8], the system named is Rattus norvegicus. Nature of the series: Ulcerogenic activity in fasted albino rat assessed as ulcer index at 50 mg/kg po administered qd for 3 days measured on day 4. To be noted: in vivo, 72 h. Also on record: dose 50 mg/kg, route oral. The format is toxicity, organism-based. The method, boiled down:
(§3)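 Albino rats of both sexes (120–150 g), five per group, fasted 20 h, then dosed orally in 1% Tween (test agents 100 mg/kg, celecoxib and diclofenac sodium 50 mg/kg). Feeding cycle: 2 h fast, 2 h feed, 20 h fast, repeated with doses on days 2 and 3. Ulcers scored 0–4. Ulcer index = %incidence/10 + mean ulcer number + mean severity.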

Another series is filed under the species Ovis aries. The series is described as follows: Selectivity ratio of IC50 for ovine COX2 to ovine COX1. An outline of the steps: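 Ovine COX-1 and COX-2 inhibition measured with a commercial COX inhibitor screening kit following the Gierse et al. method. Selectivity expressed as the ratio IC50(COX-2)/IC50(COX-1).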
Series [9] concerns Rattus norvegicus. Nature of the series: Antiinflammatory activity in albino rat assessed as inhibition of carrageenan-induced paw edema at 100 mg/kg, po administered 1 hr prior to carrageenan-challenge measured after 0.5 hrs. The format is functional. The method, boiled down:
as §1

Series [10] deals with Rattus norvegicus. The series is described as follows: Antiinflammatory activity in albino rat assessed as inhibition of carrageenan-induced paw edema at 100 mg/kg, po administered 1 hr prior to carrageenan-challenge measured after 1 hr. The format is functional. An outline of the steps:
as §1

For series [11], the system named is Rattus norvegicus. Nature of the series: Antiinflammatory activity in albino rat assessed as inhibition of carrageenan-induced paw edema at 100 mg/kg, po administered 1 hr prior to carrageenan-challenge measured after 2 hrs. The format is functional. An outline of the steps:
as §1

For series [12], the system named is Rattus norvegicus. Nature of the series: Antiinflammatory activity in albino rat assessed as inhibition of carrageenan-induced paw edema at 200 mg/kg, po administered 1 hr prior to carrageenan-challenge measured after 3 hrs. The format is functional. An outline of the steps:
as §2

The test system of series [13] is Rattus norvegicus. The series is described as follows: Antiinflammatory activity in po dosed albino rat assessed as inhibition of carrageenan-induced paw edema administered 1 hr prior to carrageenan-challenge relative to diclophenac. The format is functional.
In series [14] the test system is Rattus norvegicus. Nature of the series: Ulcerogenic activity in fasted albino rat assessed as ulcer index at 100 mg/kg po administered qd for 3 days measured on day 4. Type of series: toxicity, organism-based. Also on record: dose 100 mg/kg, route oral. To be noted: in vivo, 72 h. An outline of the steps: as §3

For the compound `O=C([O-])Cc1ccccc1Nc1c(Cl)cccc1Cl.[Na+]` [DICLOFENAC SODIUM], the inhibition in vivo (usually the relative decrease from the control value, in per cent) at 100 mg/kg with Rattus norvegicus [1] was 91.2%. Also, the inhibition in vivo at 50 mg/kg in the series on Rattus norvegicus [2] was determined as 76.9%; in the series with Rattus norvegicus [3], 83.6%; in the series with Rattus norvegicus [4] it was 87.7%; in the series with Rattus norvegicus [5], 87.3%. Besides, the inhibition in vivo at 20 mg/kg in the series on Rattus norvegicus [6] was found to be 42.2%. In the series on Rattus norvegicus [7], the IC50 was 45.01 mg/kg. The UI in the series with Rattus norvegicus [8] amounted to 17.02.

With `Cc1ccc(-c2cc(C(F)(F)F)nn2-c2ccc(S(N)(=O)=O)cc2)cc1` [CELECOXIB], the UI in the series on Rattus norvegicus [8] is listed as 12.51. For the same compound, the Ratio IC50 in the series filed under Ovis aries turned out to be 0.02.

`Cn1c(SCC(=O)Nn2c(COc3ccc(Cl)cc3Cl)nc3ccccc3c2=O)nc(-c2ccc(O)cc2)c(C#N)c1=O`: the inhibition in vivo at 100 mg/kg was 76.9% with Rattus norvegicus [9], 80% in the series on Rattus norvegicus [10], 86% with Rattus norvegicus [11] and 86% with Rattus norvegicus [1]. Also, in the series with Rattus norvegicus [5], the inhibition in vivo at 50 mg/kg stood at 70.4%. For the same compound, the inhibition in vivo at 200 mg/kg in the series with Rattus norvegicus [12] worked out at 97.8%. Also, the IC50 with Rattus norvegicus [7] is 82.89 mg/kg. Besides, the “inhibition (INH)” value in the series on Rattus norvegicus [13] is on record as over 90%. In the series on Rattus norvegicus [14], the UI amounted to 11.22. Also, the Ratio IC50 in the series filed under Ovis aries was found to be 0.62.

(Values after ChEMBL document CHEMBL2034933, “New quinazolinone-pyrimidine hybrids: synthesis, anti-inflammatory, and ulcerogenicity studies” (Eur J Med Chem, 2012).)
